Assay outcomes: PubChem BioAssay, several laboratories
HEK293 NFkB inh = inhibitors of the PMA/ionomycin-induced NF-kB reporter in HEK293 cells; inhibition, % at 3 µM; HEK-293 NF-kB luciferase reporter, luminescence; hit rate 0.21% among 62,000; AID 465;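 active = inhibition above the mean of all tested compounds plus 3 SD, cut at about 40% in these data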;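 also: 0% = stimulated DMSO wells and 100% = 10 µM reference inhibitor 5653914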
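Reagent: PMA plus ionomycin mix as NF-kB-activating stimulus. Assay system: NF-kB luciferase reporter HEK-293 cells. Technique: luminescence from luciferase substrate reagent. Incubation: 1 h compound pre-incubation, 16 h PMA/ionomycin at 37 °C. Benchmarks: DMSO only as uninhibited control, 10 µM reference inhibitor as full inhibition. Repeats: tested once.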
M1 antagonist = blocks the rat M1 muscarinic receptor response to acetylcholine; P08482; B-score at 10 µM; CHO-M1 cells, Fluo-4 calcium, ACh EC80 antagonist mode; stronger effect = lower value; hit rate 3.4% among 64,000;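 active = calcium fluorescence response, raw or row-and-column corrected B-score, differing from the plate sample mean either way at a set confidence level, mostly lower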
Jurkat viability = cytotoxic compounds reducing Jurkat cell viability; AID 463; hit rate 1.2% among 56,000; Jurkat E6.1 viability, ATP luminescence, 48 h; inhibition, % at 4 µM;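 active = inhibition above the mean inhibition of all tested compounds plus 3 SD, cut at about 28% in these data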
M1 agonist = M1 muscarinic receptor agonism; hit rate 3% among 64,000; B-score at 10 µM; CHO-M1 cells, Fluo-4 calcium fluorescence, agonist mode; stronger effect = higher value; AID 626;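 active = fluorescence rise, raw or as B-score row- and column-corrected plate score, outside the 99.7% band of its plate's samples, either direction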
Htt clearance = mutant huntingtin protein clearance; HeLa Exon1htt(103Q)mCFP, aggregate imaging; zero = plate's median compound well; inhibition, % at 1.5 µM; hit rate 0.42% among 47,000;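 active = inhibition of aggregate fluorescence above about 70%, also judged a hit by eye on the cell image, limit read from the data, passing the limit was not always enough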;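 also: cells exposed to compound for three days before fixation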
D1 allo mod = allosterically modulates the human D1 dopamine receptor | P21728 | HEK293 D1, CRE-luciferase, dopamine EC30 potentiation; actives deviate in either direction | B-score at 10 µM | hit rate 5.9% among 58,000 | AID 641;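 active = luminescence count or its row- and column-corrected plate score outside the 99.7% band of the plate's sample wells, on either side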
Target sequence (P21728 whole entry, looked up): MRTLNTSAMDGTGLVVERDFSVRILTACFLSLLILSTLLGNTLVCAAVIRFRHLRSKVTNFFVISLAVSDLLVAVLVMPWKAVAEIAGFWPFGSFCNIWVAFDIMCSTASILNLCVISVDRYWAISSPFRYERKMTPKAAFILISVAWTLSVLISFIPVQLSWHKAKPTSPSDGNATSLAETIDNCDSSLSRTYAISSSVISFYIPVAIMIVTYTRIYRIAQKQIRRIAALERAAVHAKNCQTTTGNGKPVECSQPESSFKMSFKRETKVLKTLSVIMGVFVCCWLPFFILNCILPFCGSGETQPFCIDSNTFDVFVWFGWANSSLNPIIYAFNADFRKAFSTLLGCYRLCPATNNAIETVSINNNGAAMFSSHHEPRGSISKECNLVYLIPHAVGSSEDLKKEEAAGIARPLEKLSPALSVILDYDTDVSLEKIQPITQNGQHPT
D1 PAM confirm = D1 receptor (human) allosteric modulation, confirmed; hit rate 88% among 2,200; HEK293 D1 CRE-luciferase, dopamine EC30 potentiation; stronger effect = higher value; luminescence at 10 µM; shares compounds with D1 allo mod;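 active = luminescence in either of two replicates above the same-plate mean plus 3 SD of the low-dose dopamine control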
D1 no dopamine = secondary test of D1 modulators: activity without dopamine; shares compounds with D1 allo mod; HEK293 D1 CRE-luciferase, luminescence, no dopamine; stronger effect = higher value; luminescence at 10 µM; hit rate 0.8% among 1,900; AID 646; in the data active = luminescence above about 3900
Isoprot counter = isoproterenol response counter-screen activity for D1 modulators; shares compounds with D1 allo mod; HEK293 D1 CRE-luciferase, isoproterenol EC30 counter-screen; stronger effect = higher value; luminescence at 10 µM; hit rate 63% among 2,200; AID 647;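 active = luminescence in either replicate above plate mean of wells with a partly effective reference agonist dose plus 3 SD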;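 also: isoproterenol raises cAMP through native beta-adrenoceptor Gs so signal bypasses D1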
Starred values were filed as active, the others as inactive; · = no result given. Hits are enriched below; roughly 9.5% of the tested compounds scored in any of these assays.

SMILES	HEK293 NFkB inh	M1 antagonist	Jurkat viability	M1 agonist	Htt clearance	D1 allo mod	D1 PAM confirm	D1 no dopamine	Isoprot counter
CCCCSc1nc(CCC)cc(=O)[nH]1	·	0.0098	·	1.6	-1	5.3*	15600*	1616	3616*
Cc1cc2c3c(c1C)C1(C(=O)N3C(C)(C)CC2C)C(C#N)=C(N)OC2=C1C(=O)CC(C)(C)C2 (stereo unspecified)	·	·	·	·	22	·	·	·	·
Nc1nc(-c2cccs2)c(NC(=O)c2ccccc2)s1	19	-0.44	-7	-0.049	·	6*	14100*	1740	3544*
Cc1cccc(Cc2c(C)nc3c(C(=O)NCc4ccco4)cnn3c2C)c1	20	0.067	6	1.2	30	3.9*	8112*	1484	2704
CCC(=O)N1C(C(=O)N2CCCC2)CSC1c1ccc(OC)cc1 (stereo unspecified)	3	0.15	-2	-3	·	-0.029	·	·	·
CC1(C)CC(=O)c2cc(OCC(=O)NCCCN3CCN(c4ccccc4F)CC3)ccc2O1	17	-0.55	10	-0.62	8	5.6*	6164*	·	10276*
NC(=O)C1CCN(c2nc(-c3ccccc3)nc3ccccc23)CC1	8	0.0085	3	0.36	·	15*	24116*	1564	7580*
N#CCCn1c2ccccc2c2nc3ccccc3nc21	11	-0.96	-2	1.5	4	14*	19256*	1672	3704*
CCOC(=O)CCP(=O)(O)C(O)c1ccccc1 (stereo unspecified)	·	·	·	·	13	·	·	·	·
COc1ccc(CC(=O)N2CCN=C2SC)cc1	6	0.2	1	0.78	-34	11*	15276*	1524	3544*
CN(C)c1ccc(/C(=N\O)c2ccccc2)cc1	10	-0.13	-2	1.8	4	3.6*	16920*	2132	3688*
Cc1noc(C)c1S(=O)(=O)N(CC(=O)N1CCCCCC1)c1ccc(C(C)C)cc1	20	0.6	4	0.4	62	1.8*	7028	1368	2460
CC(=O)c1ccccc1OCCn1nnc(-c2ccc(C)cc2)n1	19	-0.097	3	-0.64	51	3.3	·	·	·
O=C(CSc1oc(-c2ccco2)nc1S(=O)(=O)c1ccc(Cl)cc1)NCC1CCCO1 (stereo unspecified)	13	0.037	·	0.018	·	·	·	·	·
Cc1ccc(-n2nnnc2SC(C)C(N)=O)c(C)c1 (stereo unspecified)	14	0.73	5	-1.2	-30	·	·	·	·
CC1=C(C(=O)OCC2CCCO2)C(c2ccccc2OC(C)C)C2=C(CC(c3ccco3)CC2=O)N1 (stereo unspecified)	22	0.54	8	0	37	0.0047	·	·	·
O=C1NCC(CN(c2ccccc2)c2ccccc2)O1 (stereo unspecified)	19	0.033	11	-0.46	-10	2.9*	9384*	1528	3892*
COc1ccccc1OCCn1c(C(C)O)nc2ccccc21 (stereo unspecified)	27	-0.24	6	-0.43	4	-0.019	·	·	·
CCc1nc(N)nc2c1C(=O)CC(C)(C)C2	2	-0.67	0	0.32	12	8.3*	20244*	1712	4008*
COc1ccc(C(=O)COC(=O)CCCn2c(=O)oc3ccccc32)cc1	10	-1	-5	0.21	8	-0.59	·	·	·
CCOC(=O)c1cc(CN2CCOCC2)oc1-c1ccccc1	20	-0.29	-2	0.29	·	4*	12300*	1700	3124*
COc1ccc(S(=O)(=O)N(C)c2ccc(C(=O)N3CCOCC3)cc2)cc1OC	4	·	0	·	-22	15*	16652*	1416	3096
CCOc1ccc(N(CC(=O)OC)S(=O)(=O)c2ccc(OC)c(OC)c2)cc1	16	0.43	8	-1.2	·	3.6*	12916*	1768	3080*
CCCCOc1ccc(-c2nc(=S)[nH][nH]2)cc1	·	·	·	·	6	·	·	·	·
Cc1ccc(-n2nc3c(c2NC(=O)c2ccc(Br)o2)CSC3)c(C)c1	23	-0.31	·	-0.87	·	4.8*	5856	1520	2364
SMILES	HEK293 NFkB inh	M1 antagonist	Jurkat viability	M1 agonist	Htt clearance	D1 allo mod	D1 PAM confirm	D1 no dopamine	Isoprot counter
CN1CCN(C(=O)C23CCC(C)(c4nc5ccccc5nc42)C3(C)C)CC1 (stereo unspecified)	·	·	·	·	49	·	·	·	·
Cc1ccc(CN2C(=O)CSc3ccc(C(=O)NCCN4CCOCC4)cc32)cc1	16	-0.85	10	-0.43	·	0.0013	·	·	·
Cc1ccnc(SCCn2c(N3CC(C)CC(C)C3)nc3c2c(=O)n(C)c(=O)n3C)n1 (stereo unspecified)	-6	-0.16	-4	0.22	31	3*	5916*	1664	2888*
CC1CN(S(=O)(=O)c2cccc(C(=O)OCC(=O)Nc3ccc4c(c3)OCO4)c2)CC(C)O1 (stereo unspecified)	1	-0.099	-1	-0.25	51	·	·	·	·
CCCC(=O)N1CCN(c2nc(CC(C)C)c3c(c2C#N)CCC3)CC1	·	-0.22	·	2	12	4.1	·	·	·
Cc1ncsc1CCSc1nc2ccccc2c(=O)n1C	14	-0.19	11	1.7	-22	5.3*	10832*	·	3184*
CCOc1ccc(-c2nnc(-c3ccco3)o2)cc1OCC	6	0.039	-2	0.4	1	15*	17272*	1612	4000*
COC(=O)c1ccsc1NC(=O)CN1C(=O)CCC1=O	13	-0.3	8	-0.68	·	0.31	·	·	·
O=c1c2ccccc2nc(SCc2cn3ccsc3n2)n1-c1ccccc1	12	·	6	·	1	·	·	·	·
COc1ccc(OC)c(-n2c(SCC(C)=O)nnc2-c2cccc(S(=O)(=O)N(C)C)c2)c1	14	-0.61	5	0.42	·	3.8*	6400	1712	3244
COc1nc(Nc2ccc(O)cc2)nc(OC(C(F)(F)F)C(F)(F)F)n1	13	·	9	·	·	6.2*	13552*	·	3172*
COC(=O)c1ccc(CS(=O)(=O)c2ccccc2C)o1	-4	-0.67	-1	-0.31	·	4.6*	6940	1632	2348
CC1(c2ccc3c(c2)OCO3)NC(=O)N(CC(=O)Nc2ccc(N3CCOCC3)cc2)C1=O (stereo unspecified)	-8	0.14	-3	0.016	-20	-0.21	·	·	·
CC(=O)c1c(C)[nH]c(C(=O)N2CCN(C(=O)c3ccco3)CC2)c1C	8	0.19	3	-0.14	32	-0.58	·	·	·
CCOC(=O)C(C)Sc1nc(-c2cccs2)ccc1C#N (stereo unspecified)	·	0.65	·	-2.6	51	·	·	·	·
O=C(CCCn1c(=O)[nH]c2ccccc2c1=O)N1CCN(c2ccccn2)CC1	13	0.83	5	-0.29	·	-0.76	·	·	·
CCOc1ccccc1NC(=O)C1C2C=CC(O2)C1C(=O)O (stereo unspecified)	14	0.72	-4	-0.2	-11	4.8*	5564	1628	2552
